Assay results: ChEMBL document CHEMBL2434946, “Synthesis of lipoic acid-peptide conjugates and their effect on collagen and melanogenesis” (Eur J Med Chem, 2013)
The source made the active and inactive calls. The rule behind the calls is not given here. Peptide text beside a SMILES is read from it.

How the values were obtained:
[1] = Solubility of the compound in water; type: physicochemical
[2] = molecular target: T1, Tyrosinase (Mus musculus) (UniProt P11344); assay: Inhibition of tyrosinase in mouse B16F10 cells assessed as inhibition of melanin synthesis at 0.25 mM after 72 hrs by spectrophotometry relative to control; type: cell-based; conditions: B16-F10
T1 sequence (whole entry): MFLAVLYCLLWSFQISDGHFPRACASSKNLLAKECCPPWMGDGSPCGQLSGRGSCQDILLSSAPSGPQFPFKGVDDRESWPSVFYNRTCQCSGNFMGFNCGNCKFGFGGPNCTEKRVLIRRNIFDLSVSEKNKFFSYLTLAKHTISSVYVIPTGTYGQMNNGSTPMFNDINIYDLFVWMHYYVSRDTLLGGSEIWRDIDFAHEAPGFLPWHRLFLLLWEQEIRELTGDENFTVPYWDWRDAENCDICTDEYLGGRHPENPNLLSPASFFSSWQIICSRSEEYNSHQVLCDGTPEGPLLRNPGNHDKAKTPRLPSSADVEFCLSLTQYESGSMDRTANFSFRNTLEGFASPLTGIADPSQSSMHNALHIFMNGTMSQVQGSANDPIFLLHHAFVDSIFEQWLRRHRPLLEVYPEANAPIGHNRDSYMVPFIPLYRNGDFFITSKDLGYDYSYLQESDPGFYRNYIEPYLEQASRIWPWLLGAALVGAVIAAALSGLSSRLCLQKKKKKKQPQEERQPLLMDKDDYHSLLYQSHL
Outline: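 B16F10 cells grown with α-MSH were treated with samples for 72 h, then counted, washed and pelleted. Pellets solubilized in 1 N NaOH plus phosphate buffer pH 6.8 containing 1% Triton X-100 and 2 mM PMSF. Melanin read at 405 nm against a synthetic melanin standard curve and expressed as percent of control; triplicate, mean ± SD.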

[3] = Inhibition of UV light-induced MMP-1 protein expression in HDF at 0.5 mM after 72 hrs UV light irradiation by ELISA; type: functional; conditions: Homo sapiens
Outline: (§1)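 HDFs washed twice with PBS, then exposed to UVA at 6.3 J/cm2. MMP-1 protein in culture medium measured by ELISA 72 h after irradiation: anti-MMP-1 monoclonal 60 min at 37 °C, alkaline phosphatase-conjugated anti-mouse IgG 30 min, OD405. IC50 taken as the dose that lowers UV-induced MMP-1 by 50%; triplicate, mean ± SD.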

[4] = Cytotoxicity against mouse B16F10 cells assessed as cell viability after 48 hrs by MTT assay; type: cell-based, B16-F10; conditions: read-out: MNCC
Outline: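 B16F10 mouse melanoma cells grown in DMEM with 10% FBS, 1% penicillin-streptomycin and […] at 37 °C under 5% CO2. Exposed to samples 48 h at 37 °C, then MTT added for 3 h with A570 read-out. Reported value is the highest tested dose that caused no loss of viability.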

[5] = Inhibition of UV light-induced MMP-1 protein expression in HDF after 72 hrs UV light irradiation by ELISA; type: functional, Homo sapiens; conditions: for inhibition: Homo sapiens; outline: as §1
[6] = test system: HDF; assay: Induction of collagen synthesis in HDF at 0.5 mM after 24 hrs by EIA; type: functional; conditions: Homo sapiens
Outline: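 HDFs seeded at 5 × 10^4 cells and grown 24 h in DMEM with 10% FBS. Medium then switched to serum-free medium containing sample (0.5 mM) for 24 h. Type I procollagen in the supernatant measured by enzyme immunoassay kit; triplicate, mean ± SD.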

[7] = Induction of HDF proliferation at 0.5 mM after 48 hrs by MTT assay relative to control; type: functional, Homo sapiens
Outline: (§2)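 Human dermal fibroblasts grown in DMEM with 10% FBS and 1% penicillin-streptomycin at 37 °C under 5% CO2. Treated 48 h at 0.5, 2.5 and 5 mM. MTT ([…]) added for 3 h at 37 °C, then absorbance read at 570 nm. Result expressed as percent viable cells versus untreated control; triplicate, mean ± SD.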

[8] = molecular target: T2, Tyrosinase (Agaricus bisporus) (UniProt O42713); assay: Inhibition of mushroom tyrosinase using L-DOPA as substrate at 2.5 mM preincubated for 10 to 15 mins prior to substrate addition by spectrophotometry
T2 sequence (whole entry): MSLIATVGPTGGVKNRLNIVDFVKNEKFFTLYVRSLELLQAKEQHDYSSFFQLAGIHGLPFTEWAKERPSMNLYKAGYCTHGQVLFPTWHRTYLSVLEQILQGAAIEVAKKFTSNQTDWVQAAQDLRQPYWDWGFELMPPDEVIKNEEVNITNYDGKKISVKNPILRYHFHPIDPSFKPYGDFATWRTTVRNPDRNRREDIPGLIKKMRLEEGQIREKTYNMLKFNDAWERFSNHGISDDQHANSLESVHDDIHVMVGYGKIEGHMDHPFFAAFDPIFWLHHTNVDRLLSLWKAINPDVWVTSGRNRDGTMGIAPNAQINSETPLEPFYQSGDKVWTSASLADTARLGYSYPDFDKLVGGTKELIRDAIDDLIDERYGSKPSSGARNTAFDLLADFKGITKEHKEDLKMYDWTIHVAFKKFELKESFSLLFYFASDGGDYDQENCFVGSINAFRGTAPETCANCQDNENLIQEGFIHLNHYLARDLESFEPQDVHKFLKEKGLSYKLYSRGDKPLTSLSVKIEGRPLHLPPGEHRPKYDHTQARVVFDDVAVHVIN
Outline: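 Mushroom tyrosinase (625 U/mL solution) pre-incubated with sample in phosphate-buffered saline for 10–15 min at 25 °C. Reaction started with 0.03% L-DOPA, and dopachrome formation read at 475 nm. Result given as percent inhibition; triplicate, mean ± SD.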

[9] = Cytotoxicity against HDF at 0.5 to 5 mM after 48 hrs by MTT assay; conditions: human, 5000 µM; outline: as §2
[10] = test system: HDF; assay: Induction of HDF proliferation at 0.1 mM after 48 hrs by MTT assay relative to control; type: functional; conditions: Homo sapiens
[11] = Induction of HDF proliferation at 5 mM after 48 hrs by MTT assay relative to control; type: functional, Homo sapiens; outline: as §2

Compound | solubility [1] [mg/mL] | inhibition [2] [%] | inhibition [3] [%] | MNTC at 48 h [4] [mM] | IC50 [5] [µM] | inhibition [5] | Activity [6] | Activity [7] [%] | inhibition [8] | Activity [9] | Activity [10] | Activity [11] [%]
C[C@@H](O)[C@H](NC(=O)[C@H](CCCCN)NC(=O)CCCC[C@@H]1CCSS1)C(=O)N[C@H](C(=O)N[C@@H](CCCCN)C(=O)N[C@@H](CO)C(=O)O)[C@@H](C)O (HELM PEPTIDE1{[O=C(CCCC[C@@H]1CCSS1)[*:2]].K.T.T.K.S}$$$$V2.0) | > 100 | 46.1 | 49.5 | 1 | 500 | Dose-dependent effect | Active | 24.5 | 60.2% |  |  | 
O=C(O)CCCCC1CCSS1 (stereo not drawn) [LIPOIC ACID, ALPHA] |  |  |  | 0.1 |  |  |  |  | Active | Toxic | inactive | 
H-KTTKS-OH |  | 7.5 |  | 5 |  | Dose-dependent effect | Active |  | Active |  |  | 13.4
